Measurements collected from several papers.
Target: Casein kinase I isoform gamma-2 (CSNK1G2, Homo sapiens, UniProt P78368)

SMILES	read-out	technique	concentration	remaining binding [%]
CCN1CCN(Cc2ccc(C(=O)Nc3ccc(C)c(Oc4ccc5c(c4)CC(=O)N5)c3)cc2C(F)(F)F)CC1	binding	competition with immobilised ligand	1 µM	100
N#CC1(c2ccccn2)CCN(Cc2cc(C(=O)N3CCCC3)c(=O)n3ccccc23)CC1	cell-free assay	competition with immobilised ligand	1 µM	76
N[C@H]1CCN(c2nccc(-c3cnn4ncccc34)n2)C1	binding	–	1 µM	98
CCS(=O)(=O)c1cc2cc(C[C@](O)(CC(C)(C)c3ccc(F)cc3C(N)=O)C(F)(F)F)[nH]c2cn1	cell-free assay	competition with immobilised ligand	1 µM	93
O=C(Nc1c[nH]nc1C(=O)NC1CCNCC1)c1cc(F)cc(F)c1	binding	competition with immobilised ligand	1 µM	100
COc1ccnn2ncc(-c3ccnc(N(C)C)n3)c12	binding	–	1 µM	81
N#Cc1ccccc1CSc1nnc2c(n1)[nH]c1ccccc12	binding	competition with immobilised ligand	10 µM	81
O=C(N1CCS(=O)(=O)CC1)N1C[C@H](c2ccc(OC(F)(F)F)cc2)C[C@H](c2nc(C3CC3)no2)C1	cell-free assay	competition with immobilised ligand	1 µM	89
CN(C)c1ncc(F)c(-c2cnn3ncccc23)n1	binding	–	1 µM	90
Nc1ncc2c(n1)-c1c([nH]c3ccc(C#CC4CC4)cc13)CCCC2	binding	competition with immobilised ligand	1 µM	100
CC1CCCN1c1nccc(-c2cnn3ncccc23)n1 (stereo not drawn)	binding	–	1 µM	77
COc1cnc(Nc2cccc(S(N)(=O)=O)c2)nc1N1CCN(c2ccccc2)CC1	binding	competition with immobilised ligand	1 µM	100
CC1=C(C#N)C(c2ccc3c(c2)c(NC(=O)c2ccccc2C)nn3C)C(C#N)=C(C)N1	cell-free assay	competition with immobilised ligand	1 µM	95
CC(C)(C)c1ccc(-c2nc(CBr)nn2-c2cccc(O)c2)cc1	cell-free assay	competition with immobilised ligand	10 µM	93
O=C(c1ccc(Nc2ncc(Cl)c(-c3cc4ccccc4s3)n2)cc1)N1CCC(N2CCCC2)CC1	binding	competition with immobilised ligand	1 µM	100
C[C@@H]1CCN(c2nccc(-c3cnn4ncccc34)n2)C1	binding	–	1 µM	62
Cc1cnc(Nc2ccc(C(=O)N3CCC(N4CCCC4)CC3)cc2)nc1-c1cc2ccccc2s1	binding	competition with immobilised ligand	1 µM	100
Cc1c(C(=O)O)cc(-c2ccc(C3CCNCC3)cc2)c2ccc(-c3ccc(C(F)(F)F)cc3)cc12	cell-free assay	competition with immobilised ligand	1 µM	100
c1cnn2ncc(-c3ccnc(N4CCC45COC5)n3)c2c1	binding	–	1 µM	77
O=C(c1ccc(Nc2ncc(Cl)c(-c3ccc(Cl)s3)n2)cc1)N1CCC(N2CCCC2)CC1	binding	competition with immobilised ligand	1 µM	100
O=C1CCc2cc(Nc3cc(OC4CCOCC4)c([N+](=O)[O-])cc3Cl)ccc2N1	cell-free assay	competition with immobilised ligand	1 µM	88
